The text below walks through data of ChEMBL document CHEMBL1629558, “Effect of electrical current on the activities of antimicrobial agents against Pseudomonas aeruginosa, Staphylococcus aureus, and Staphylococcus epidermidis biofilms” (2009).

Common to all, as to assay type: functional
In experiment [1] the test system is Pseudomonas aeruginosa. The experiment is described as follows: Antimicrobial activity against Pseudomonas aeruginosa Xen 5 by broth microdilution method. The method in brief:
(§1)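 Planktonic MICs determined by CLSI broth microdilution; strains (MRSA Xen 30, P. aeruginosa Xen 5) stored at −70°C.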

In experiment [2] the test system is Pseudomonas aeruginosa. Put plainly: Antimicrobial activity against Pseudomonas aeruginosa Xen 5 biofilm assessed as log10 CFU/cm'2 in bacterial count. The method in brief: (§2)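 Biofilms grown on Teflon coupons in a CDC biofilm reactor (1 ml of 10^8 CFU/ml inoculum, 37°C shaking 18 h, then 18 h at room temperature). Coupons then sat 24 h at room temperature in flow chambers with fresh medium ± drug ± direct current via graphite electrodes. Biofilm removed by vortex plus 5 min sonication, plated on blood agar (37°C, 5% CO2, 48 h). Triplicate; mean log10 CFU/cm2.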

Experiment [3] deals with Pseudomonas aeruginosa. The experiment is described as follows: Antimicrobial activity against Pseudomonas aeruginosa Xen 5 biofilm assessed as log10 CFU/cm'2 in bacterial count in presence of 2000 microamperes of electric current by bioelectric effect assay. The method in brief: as §2
Experiment [4] concerns Staphylococcus aureus. Put plainly: Antimicrobial activity against Staphylococcus aureus Xen 30 by broth microdilution method. The method in brief: as §1
Experiment [5] deals with Staphylococcus epidermidis. The experiment is described as follows: Antimicrobial activity against Staphylococcus epidermidis Xen 43 by broth microdilution method.
Experiment [6] relates to Staphylococcus aureus. The experiment is described as follows: Antimicrobial activity against Staphylococcus aureus Xen 30 biofilm assessed as log10 CFU/cm'2 in bacterial count. Put shortly: as §2
The test system of experiment [7] is Staphylococcus aureus. Put plainly: Antimicrobial activity against Staphylococcus aureus Xen 30 biofilm assessed as log10 CFU/cm'2 in bacterial count in presence of 200 microamperes of electric current by bioelectric effect assay. The method in brief: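 MRSA Xen 30 biofilms grown on Teflon coupons (12.5 mm) in a CDC biofilm reactor seeded with 1 ml of 10^8 CFU/ml: 18 h 37°C with shaking, then 18 h room temperature. Coupons were exposed in flow chambers to fresh medium ± antimicrobial with direct current for 24 h at room temperature. Biofilm was dislodged by vortex and sonication, then plated on blood agar. Counts are mean log10 CFU/cm2 from triplicate experiments.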

In experiment [8] the test system is Staphylococcus epidermidis. Put plainly: Antimicrobial activity against Staphylococcus epidermidis Xen 43 biofilm assessed as log10 CFU/cm'2 in bacterial count. The method in brief:
as §2

Experiment [9] concerns Staphylococcus epidermidis. The experiment is described as follows: Antimicrobial activity against Staphylococcus epidermidis Xen 43 biofilm assessed as log10 CFU/cm'2 in bacterial count in presence of 2000 microamperes of electric current by bioelectric effect assay. The method in brief:
as §2

In experiment [10] the test system is Staphylococcus aureus. The experiment is described as follows: Antimicrobial activity against Staphylococcus aureus Xen 30 biofilm assessed as log10 CFU/cm'2 in bacterial count in presence of 2000 microamperes of electric current by bioelectric effect assay. Put shortly:
as §2

In experiment [11] the test system is Staphylococcus epidermidis. The experiment is described as follows: Antimicrobial activity against Staphylococcus epidermidis Xen 43 biofilm assessed as log10 CFU/cm'2 in bacterial count in presence of 200 microamperes of electric current by bioelectric effect assay. The method in brief: as §2
For experiment [12], the system named is Staphylococcus aureus. Put plainly: Antimicrobial activity against Staphylococcus aureus Xen 30 biofilm assessed as log10 CFU/cm'2 in bacterial count in presence of 20 microamperes of electric current by bioelectric effect assay. The method in brief:
as §2

The subject of experiment [13] is Pseudomonas aeruginosa. The experiment is described as follows: Antimicrobial activity against Pseudomonas aeruginosa Xen 5 biofilm assessed as log10 CFU/cm'2 in bacterial count in presence of 200 microamperes of electric current by bioelectric effect assay. The method in brief:
as §2

Molecules are shown by their SMILES. Values after ≈ are worked out from the molar mass of the structure shown.

In turn, `CO/N=C(\C(=O)N[C@@H]1C(=O)N2C(C(=O)[O-])=C(C[N+]3(C)CCCC3)CS[C@H]12)c1csc(N)n1` had an MIC with Pseudomonas aeruginosa [1] of 2 µg/mL (≈ 4.16 µM). The log10cfu in the experiment with Pseudomonas aeruginosa [2] was determined as 0.96; with Pseudomonas aeruginosa [3], 1.43.

With `CCCCCCCCCC(=O)N[C@@H](Cc1c[nH]c2ccccc12)C(=O)N[C@H](CC(N)=O)C(=O)N[C@@H](CC(=O)O)C(=O)N[C@@H]1C(=O)NCC(=O)N[C@@H](CCCN)C(=O)N[C@@H](CC(=O)O)C(=O)N[C@H](C)C(=O)N[C@@H](CC(=O)O)C(=O)NCC(=O)N[C@H](CO)C(=O)N[C@@H]([C@H](C)CC(=O)O)C(=O)N[C@@H](CC(=O)c2ccccc2N)C(=O)O[C@@H]1C`, the MIC with Staphylococcus aureus [4] was 1 µg/mL (≈ 0.617 µM); in experiment [5], 0.125 µg/mL (≈ 0.0771 µM). Besides, the log10cfu in the experiment on Staphylococcus aureus [6] is 1.63; in the experiment with Staphylococcus aureus [7] it was 1.94; in experiment [8] it was -0.38; in experiment [9], 1.2.

As for `O=C(O)c1cn(C2CC2)c2cc(N3CCNCC3)c(F)cc2c1=O` [CIPROFLOXACIN], the log10cfu is listed as -0.63 with Pseudomonas aeruginosa [2] and 1.86 with Pseudomonas aeruginosa [3].

For the compound `CC[C@H]1OC(=O)[C@H](C)[C@@H](O[C@H]2C[C@@](C)(OC)[C@@H](O)[C@H](C)O2)[C@H](C)[C@@H](O[C@@H]2O[C@H](C)C[C@H](N(C)C)[C@H]2O)[C@](C)(O)C[C@@H](C)C(=O)[C@H](C)[C@@H](O)[C@]1(C)O` [ERYTHROMYCIN], the MIC turned out to be 0.5 µg/mL (≈ 0.681 µM) with Staphylococcus aureus [4] and 0.125 µg/mL (≈ 0.17 µM) in experiment [5]. Also, the log10cfu in the experiment with Staphylococcus aureus [6] was -0.17; with Staphylococcus aureus [10], 0.27; in experiment [8], 0.7; in [11] it was 2.04.

As for `CC(=O)NC[C@H]1CN(c2ccc(N3CCOCC3)c(F)c2)C(=O)O1` [LINEZOLID], in [5], the lowest concentration to inhibit growth (MIC) was 1 µg/mL (≈ 2.96 µM). In addition, the log10cfu with Staphylococcus aureus [6] was determined as 0.62; in the experiment on Staphylococcus aureus [10], 1.51; in experiment [8] it was 0.22; in experiment [11], 0.63.

Turning to `CN(C)c1ccc(O)c2c1C[C@H]1C[C@H]3[C@H](N(C)C)C(O)=C(C(N)=O)C(=O)[C@@]3(O)C(O)=C1C2=O` [MINOCYCLINE], the results for the MIC (against Staphylococcus aureus [4]; in experiment [5]) were 4 µg/mL (≈ 8.74 µM) and 1 µg/mL (≈ 2.19 µM), respectively. For the same compound, the log10cfu is on record as 0.7 with Staphylococcus aureus [6], 2.04 in the experiment with Staphylococcus aureus [12], -0.18 in experiment [8] and 3.32 in experiment [11].

Regarding `COc1c(N2C[C@@H]3CCCN[C@@H]3C2)c(F)cc2c(=O)c(C(=O)O)cn(C3CC3)c12` [MOXIFLOXACIN], the figures for the MIC (against Staphylococcus aureus [4]; in [5]) were 2 µg/mL (≈ 4.98 µM) and at most 0.125 µg/mL, respectively. Also, the log10cfu in the experiment with Staphylococcus aureus [6] was 1.33; with Staphylococcus aureus [12], 2.1; in experiment [8], -0.41; in experiment [9], 0.82.

Consider `CO[C@H]1/C=C/O[C@@]2(C)Oc3c(C)c(O)c4c(O)c(c(/C=N/N5CCN(C)CC5)c(O)c4c3C2=O)NC(=O)/C(C)=C\C=C\[C@H](C)[C@H](O)[C@@H](C)[C@@H](O)[C@@H](C)[C@H](OC(C)=O)[C@@H]1C` [RIFAMPIN], for which the MIC against Staphylococcus aureus [4] was 2 µg/mL (≈ 2.43 µM); in [5], at most 0.125 µg/mL. The log10cfu with Staphylococcus aureus [6] is recorded as 0.86; with Staphylococcus aureus [10], 1.78; in experiment [8] it was 0.17; in [9], 2.5.

Turning to `NC[C@H]1O[C@H](O[C@H]2[C@H](O)[C@@H](O[C@H]3O[C@H](CO)[C@@H](O)[C@H](N)[C@H]3O)[C@H](N)C[C@@H]2N)[C@H](N)C[C@@H]1O` [TOBRAMYCIN], the MIC in the experiment on Pseudomonas aeruginosa [1] was 1 µg/mL (≈ 2.14 µM); with Staphylococcus aureus [4], 4 µg/mL (≈ 8.56 µM); in [5] it was 0.25 µg/mL (≈ 0.535 µM). Further, the log10cfu in the experiment on Pseudomonas aeruginosa [2] was found to be 1.69; with Pseudomonas aeruginosa [13], 2.48; in the experiment on Staphylococcus aureus [6], 0.86; with Staphylococcus aureus [10], 2; in [8], 0.2; in experiment [9] it was 3.08.

On to `CN[C@H](CC(C)C)C(=O)N[C@H]1C(=O)N[C@@H](CC(N)=O)C(=O)N[C@H]2C(=O)N[C@H]3C(=O)N[C@H](C(=O)N[C@H](C(=O)O)c4cc(O)cc(O)c4-c4cc3ccc4O)[C@H](O)c3ccc(c(Cl)c3)Oc3cc2cc(c3O[C@@H]2O[C@H](CO)[C@@H](O)[C@H](O)[C@H]2O[C@H]2C[C@](C)(N)[C@H](O)[C@H](C)O2)Oc2ccc(cc2Cl)[C@H]1O` [VANCOMYCIN], for which the log10cfu was -0.31 in the experiment on Staphylococcus aureus [6], 1.59 with Staphylococcus aureus [7], 0.7 in experiment [8] and 2.09 in [9].
